# Source: ChEMBL document CHEMBL1125175, “Synthesis and DNA-binding properties of polyamine analogues” (J Med Chem, 1991)
# Columns and labels:
# Calf thymus DNA = experiment: Ability to displace ethidium bromide from calf thymus DNA; format: nucleic-acid assay, Bos taurus
# How it was run: (§1)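 Fluorescence displacement. Ethidium bromide 1.6 μM final in 2 mM HEPES, 10 μM EDTA, 9.4 mM NaCl, pH 7.0, then DNA added at 2 μM final (DNA phosphate): calf thymus DNA, poly(dA-dT)·poly(dA-dT) or poly(dG-dC)·poly(dG-dC). Excitation 546 nm, emission 598 nm. Analogue titrated in aliquots. IC50 is the concentration halving ethidium–DNA fluorescence. Trial-to-trial variability generally <5%.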
# HeLa [1] = experiment: Ability to inhibit 50% growth of HeLa cells; format: functional, cell-based; settings: Homo sapiens
# How it was run: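 HeLa cells grown 2 days, then counted to set the baseline. Analogues added in complete medium for a further 2 days, then cells counted. Growth increase compared with untreated controls. IC50 is the concentration giving a 50% decrease in growth relative to controls.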
# Nucleic Acid [2] = experiment: Ability to displace ethidium bromide from double stranded synthetic poly (dG-dC); format: nucleic-acid assay; how it was run: as §1
# Nucleic Acid [3] = experiment: Ability to displace ethidium bromide from double stranded synthetic Poly (dA-dT); format: nucleic-acid assay; how it was run: as §1
# HeLa [4] = experiment: Ability to cause aggregation of purified HeLa cell DNA; format: functional; settings: Homo sapiens
# How it was run: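 HeLa DNA labelled via 3-day culture with 4 μCi [³H]thymidine, then phenol/chloroform extracted. 1.5 μg DNA (~20000 cpm) plus analogue at various concentrations in buffer of 25 mM Tris, 4.5 mM KCl, 3 mM MgCl₂, pH 7.6. Incubated 10 min at 37 °C, then centrifuged 2.5 min and supernatant counted.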
SMILES,IC50 (Calf thymus DNA),IC50 (HeLa [1]),IC50 (Nucleic Acid [2]),IC50 (Nucleic Acid [3]),IC50 (HeLa [4])
NCCCNCCCC1CCC(CCCNCCCN)CC1 (configuration not stated),7.5 µM,90 µM,–,–,–
NCCCNCCCCNCCCN [SPERMINE],4.3 µM,50 µM,6 µM,2.8 µM,70 µM
NCCCNCCCCCCCCNCCCN,4.9 µM,50 µM,7.8 µM,3.8 µM,35 µM
C=C(CNC)CNCCCCCCCCNCC(=C)CNC,19.1 µM,125 µM,30 µM,4.5 µM,–
c1ccc(CNCCNCCCCCCCCCCNCCNCc2ccccc2)cc1,600 µM,2 µM,1600 µM,700 µM,> 8000 µM
NCCCNC(F)(F)CCCN,875 µM,–,900 µM,1000 µM,7000 µM
CCNCCCNCCCCCCCCNCCCNCC,15 µM,200 µM,19.5 µM,3.9 µM,150 µM
NCCCNCCCN [NORSPERMIDINE],220 µM,100 µM,370 µM,140 µM,3000 µM
NCCCNCC(F)(F)CN,> 10000 µM,–,–,–,–
c1ccc(NCCCNCCCCCCCNCCCNc2ccccc2)cc1,80 µM,–,–,–,–
c1ccc(CNCCCNCCCCCCCCCNCCCNCc2ccccc2)cc1,31 µM,10 µM,24.5 µM,2.9 µM,200 µM
c1ccc(CNCCCNCCCCCCCCNCCCNCc2ccccc2)cc1,13 µM,15 µM,32 µM,4.2 µM,300 µM
NCCCNCCCCCCCNCCCN,3.8 µM,200 µM,5.4 µM,2.6 µM,37 µM
c1ccc(CNCCCNCCCCCCNCCCNCc2ccccc2)cc1,5.5 µM,60 µM,25 µM,10 µM,85 µM
c1ccc(CNCCNCCCCCCCNCCNCc2ccccc2)cc1,600 µM,60 µM,316 µM,170 µM,600 µM
c1ccc(CNCCCCNCCCCCCCNCCCCNCc2ccccc2)cc1,10 µM,> 500 µM,20 µM,3.2 µM,95 µM
NCCCCN [PUTRESCINE],4500 µM,8000 µM,5200 µM,5100 µM,12000 µM
NCC(O)CNCCCCCCCCNCC(O)CN (configuration not stated),5.2 µM,–,27 µM,4.3 µM,200 µM
c1ccc(CNCCCNCCCCCNCCCNCc2ccccc2)cc1,12 µM,80 µM,22 µM,4.5 µM,–
NCCCNCCCCCCCCCCNCCCN,8 µM,10 µM,11 µM,4.2 µM,170 µM
NCCCNCCCC(F)(F)NCCCN,140 µM,–,–,–,2500 µM
c1ccc(CNCCCNCCCCNCCCNCc2ccccc2)cc1,10 µM,10 µM,17 µM,4.9 µM,40 µM
NCCCc1ccc(CCCN)cc1,400 µM,400 µM,–,–,3000 µM
CNC/C(=C\Cl)CNCCCCCCCNC/C(=C/Cl)CNC,12 µM,125 µM,34.5 µM,5 µM,–
NCCCCSCCCN,1450 µM,350 µM,–,–,> 15000 µM

SMILES,IC50 (Calf thymus DNA),IC50 (HeLa [1]),IC50 (Nucleic Acid [2]),IC50 (Nucleic Acid [3]),IC50 (HeLa [4])
CC(CCN)NCCCCCCCCNC(C)CCN (configuration not stated),7 µM,100 µM,12.6 µM,3.6 µM,180 µM
CNCC(C)CNCCCCCCCNCC(C)CNC (configuration not stated),12.8 µM,> 500 µM,20 µM,4.5 µM,–
NCC(=O)CNCCCCCCCCNCC(=O)CN,8.2 µM,–,18 µM,10.5 µM,400 µM
NCCCNCCCc1ccc(CCCNCCCN)cc1,5 µM,160 µM,–,–,250 µM
c1ccc(CCNCCCNCCCCCCCNCCCNCCc2ccccc2)cc1,8 µM,20 µM,10.7 µM,2.8 µM,85 µM
CCCNCCCNCCCCCCCNCCCNCCC,10 µM,300 µM,20.5 µM,3.8 µM,250 µM
c1ccc(CNCCCNCCCCCCCCCCNCCCNCc2ccccc2)cc1,33 µM,1 µM,26 µM,3.1 µM,400 µM
NCC(O)CNCCCCCCCNCC(O)CN (configuration not stated),4.9 µM,–,23 µM,4.5 µM,110 µM
CC(N)CCNCCCCCCCCNCCC(C)N (configuration not stated),7.5 µM,–,12.5 µM,4.2 µM,–
CCCNCCCNCCCCCCCCNCCCNCCC,17 µM,> 500 µM,25 µM,3.8 µM,220 µM
NCCCCNCCCN [SPERMIDINE],130 µM,100 µM,300 µM,110 µM,1500 µM
CNCCCNCCCCCCCNCCCNC,6 µM,500 µM,11 µM,3.5 µM,150 µM
CNC(C)CCNCCCCCCCNCCC(C)NC (configuration not stated),6.5 µM,–,15 µM,5 µM,100 µM
c1ccc(CNCCNCCCCCCNCCNCc2ccccc2)cc1,800 µM,75 µM,–,–,2400 µM
C/C=C(\CNC)CNCCCCCCCNC/C(=C/C)CNC,12 µM,> 500 µM,34.5 µM,5 µM,–
CC(CN)CNCCCCCCCNCC(C)CN (configuration not stated),8 µM,> 500 µM,10.5 µM,3 µM,–
NCCCNCCCCCCCCCNCCCN,12 µM,30 µM,16 µM,4.5 µM,–
c1ccc(CCCNCCCNCCCCCCCNCCCNCCCc2ccccc2)cc1,7.5 µM,20 µM,12 µM,4.7 µM,100 µM
c1ccc(CNCCCCNCCCCCCCCNCCCCNCc2ccccc2)cc1,12 µM,> 500 µM,20 µM,3.4 µM,105 µM
NCCCNCC(F)(F)CCN,275 µM,150 µM,–,–,3100 µM
CCNCCCNCCCCCCCNCCCNCC,11 µM,100 µM,20 µM,4 µM,200 µM
c1ccc(CNCCCNCCCCCCCNCCCNCc2ccccc2)cc1,6 µM,5 µM,31 µM,4.6 µM,150 µM
CCCCNCCCNCCCCCCCCNCCCNCCCC,20 µM,> 500 µM,40 µM,4.2 µM,340 µM
c1ccc(CNCCNCCCCCCCCNCCNCc2ccccc2)cc1,130 µM,20 µM,100 µM,40 µM,750 µM
